ChEMBL document CHEMBL4002637, “Synthesis, characterization, in vitro SAR and in vivo evaluation of N,N'bisnaphthylmethyl 2-alkyl substituted imidazolium salts against NSCLC” (Bioorg Med Chem Lett, 2017)
Calls of active or inactive are those of the source. The rule behind the calls is not given here.

Key:
[1] = tested on: NCI-H23; assay: Growth inhibition of human NCI-H23 cells after 24 hrs by SRB assay; format: functional; conditions: NCI-H23, 24 h
[2] = tested on: NCI-H460; assay: Antiproliferative activity against human NCI-H460 cells using 10% 2-HPbetaCD compound formulation after 72 hrs by MTT assay; format: functional, cell-based; conditions: NCI-H460, 72 h
Summary of the method: (§1)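 MTT anti-proliferation on NSCLC lines. Compounds dissolved in DMSO, diluted with water to 1% DMSO, then into growth medium (max 0.032% DMSO on cells); or dissolved in 10% (w/v) 2-HPβCD in water, then diluted (max 0.008% w/w 2-HPβCD in wells; vehicle controls at 0.008%). IC50 = concentration giving 50% loss of viability versus control cells. Cisplatin dissolved in water with stirring.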

[3] = tested on: NCI-H1975; assay: Antiproliferative activity against human NCI-H1975 cells using 1% DMSO/water compound formulation after 72 hrs by MTT assay; format: functional, cell-based; conditions: NCI-H1975, 72 h; summary of the method: as §1
[4] = tested on: NCI-H460; assay: Antiproliferative activity against human NCI-H460 cells using 1% DMSO/water compound formulation after 72 hrs by MTT assay; format: functional, cell-based; conditions: NCI-H460, 72 h; summary of the method: as §1
[5] = tested on: NCI-H460; assay: Growth inhibition of human NCI-H460 cells assessed as cell growth at 10 uM after 24 hrs by SRB assay relative to control; format: functional; conditions: NCI-H460, 24 h, read-out: Activity
Summary of the method: (§2)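 NCI DTP one-dose screen: cells plated at density set by doubling rate, incubated overnight, then exposed to compound at 10 μM for 24 hours. Growth percentage from protein density at end versus start of experiment, relative to initial cell number.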

[6] = tested on: A549; assay: Antiproliferative activity against human A549 cells using 10% 2-HPbetaCD compound formulation after 72 hrs by MTT assay; format: functional, cell-based; conditions: A549, 72 h; summary of the method: as §1
[7] = Solubility of the compound in 10% 2-HPbetaCD/water solution; format: physicochemical
[8] = tested on: A549; assay: Growth inhibition of human A549 cells assessed as cell growth at 10 uM after 24 hrs by SRB assay relative to control; format: functional; conditions: A549, 24 h, read-out: Activity; summary of the method: as §2
[9] = tested on: EKVX; assay: Growth inhibition of human EKVX cells assessed as cell growth at 10 uM after 24 hrs by SRB assay relative to control; format: functional; conditions: read-out: Activity; summary of the method: as §2
[10] = tested on: HCC827; assay: Antiproliferative activity against human HCC827 cells using 10% 2-HPbetaCD compound formulation after 72 hrs by MTT assay; format: functional, cell-based; conditions: HCC827, 72 h; summary of the method: as §1
[11] = tested on: NCI-H322M; assay: Growth inhibition of human NCI-H322M cells assessed as cell growth at 10 uM after 24 hrs by SRB assay relative to control; format: functional; conditions: read-out: Activity; summary of the method: as §2
[12] = tested on: A549; assay: Antiproliferative activity against human A549 cells using 1% DMSO/water compound formulation after 72 hrs by MTT assay; format: functional, cell-based; conditions: A549, 72 h; summary of the method: as §1
[13] = tested on: NCI-H226; assay: Growth inhibition of human NCI-H226 cells assessed as cell growth at 10 uM after 24 hrs by SRB assay relative to control; format: functional; conditions: NCI-H226, 24 h, read-out: Activity; summary of the method: as §2
[14] = tested on: HCC827; assay: Antiproliferative activity against human HCC827 cells using 1% DMSO/water compound formulation after 72 hrs by MTT assay; format: functional, cell-based; conditions: HCC827, 72 h; summary of the method: as §1
[15] = tested on: NCI-H1975; assay: Antiproliferative activity against human NCI-H1975 cells using 10% 2-HPbetaCD compound formulation after 72 hrs by MTT assay; format: functional, cell-based; conditions: NCI-H1975, 72 h; summary of the method: as §1
[16] = tested on: NCI-H322M; assay: Growth inhibition of human NCI-H322M cells after 24 hrs by SRB assay; format: functional
[17] = tested on: HOP-92; assay: Growth inhibition of human HOP92 cells assessed as cell growth at 10 uM after 24 hrs by SRB assay relative to control; format: functional; conditions: HOP-92, 24 h, read-out: Activity; summary of the method: as §2
[18] = Aqueous solubility of the compound in water; format: physicochemical; conditions: buffer
[19] = tested on: HOP-62; assay: Growth inhibition of human HOP62 cells assessed as cell growth at 10 uM after 24 hrs by SRB assay relative to control; format: functional; conditions: HOP-62, 24 h, read-out: Activity; summary of the method: as §2
[20] = Solubility of the compound in 1% DMSO/water solution; format: physicochemical; conditions: buffer
[21] = tested on: NCI-H23; assay: Growth inhibition of human NCI-H23 cells assessed as cell growth at 10 uM after 24 hrs by SRB assay relative to control; format: functional; conditions: NCI-H23, 24 h, read-out: Activity; summary of the method: as §2
[22] = tested on: NCI-H460; assay: Disruption of mitochondrial membrane potential in human NCI-H460 cells at 98 uM up to 1 hr by JC1/DAPI staining based confocal microscopic method; format: functional, cell-based

**Q.** For `CCCCc1n(Cc2ccc3ccccc3c2)cc[n+]1Cc1ccc2ccccc2c1.[Br-]`, which GI50 [1] is on record?
**A.** 793 nM

**Q.** What about the TGI [1] of the same compound?
**A.** 2310 nM

**Q.** And the CC50 ([1]; read-out: LC50 (the source's name))?
**A.** 5850 nM

**Q.** And the IC50 [2]?
**A.** 2430 nM

**Q.** What about the IC50 [3] of the same compound?
**A.** 1740 nM

**Q.** And the IC50 [4]?
**A.** 2620 nM

**Q.** And the growth at 10 µM [5]?
**A.** -13.1%

**Q.** And the IC50 [6]?
**A.** 3250 nM

**Q.** And the solubility ([7]; buffer)?
**A.** > 4400 µg/mL

**Q.** And the growth at 10 µM [8]?
**A.** 29.8%

**Q.** What about the growth at 10 µM [9] of the same compound?
**A.** 14.4%

**Q.** What about the IC50 [10] of the same compound?
**A.** 2180 nM

**Q.** And the growth at 10 µM [11]?
**A.** 23.3%

**Q.** What about the IC50 [12] of the same compound?
**A.** 3500 nM

**Q.** What about the growth at 10 µM [13] of the same compound?
**A.** -0.47%

**Q.** And the IC50 [14]?
**A.** 2640 nM

**Q.** And the IC50 [15]?
**A.** 1020 nM

**Q.** And the GI50 [16]?
**A.** 1380 nM

**Q.** And the TGI [16]?
**A.** 2750 nM

**Q.** And the growth at 10 µM [17]?
**A.** -38.2%

**Q.** And the solubility [18]?
**A.** < 500 µg/mL

**Q.** What about the growth at 10 µM [19] of the same compound?
**A.** -2.71%

**Q.** What about the solubility [20] of the same compound?
**A.** Soluble

**Q.** What about the growth at 10 µM [21] of the same compound?
**A.** -23.8%

**Q.** Which Activity [22] does the source give for `N#CC(C#N)=NNc1cccc(Cl)c1` here?
**A.** Active

**Q.** With `CC(C)c1n(Cc2ccc3ccccc3c2)cc[n+]1Cc1ccc2ccccc2c1.[Br-]` as the compound, how does the IC50 [2] read?
**A.** 860 nM

**Q.** And the IC50 [3]?
**A.** 690 nM

**Q.** And the IC50 [4]?
**A.** 920 nM

**Q.** And the IC50 [6]?
**A.** 2130 nM

**Q.** And the solubility ([7]; 10% 2-HPbetaCD/water solution, read-out: solubility)?
**A.** > 4400 µg/mL

**Q.** And the IC50 [10]?
**A.** 1140 nM

**Q.** What about the IC50 [12] of the same compound?
**A.** 2540 nM

**Q.** And the IC50 [14]?
**A.** 1290 nM

**Q.** What about the IC50 [15] of the same compound?
**A.** 620 nM

**Q.** And the solubility [18]?
**A.** < 500 µg/mL

**Q.** And the solubility [20]?
**A.** Soluble
